5 compounds from publication PMC11636628 (Journal of receptor and signal transduction research, 2024) can be followed below.

The target of experiment [1] is T1, rat CB1 (Rattus norvegicus, UniProt P20272). The experiment is described as follows: PI hydrolysis, [3H]inositol phosphate chromatography, HEK/Gqi9 cells. It is filed as cell-based. The method in brief: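 HEK293 cells stably expressing Gqi9 were transfected with a pIRESpuro3 receptor construct and puromycin-selected. They were seeded at 1.5 X 10^5 cells/well and assayed after 48 h. Cells were labelled overnight with 0.4 μCi myo-[3H]inositol in inositol-free DMEM with 5% dialyzed FBS. Agonists were added at 5x in 50 mM LiCl/250 mM HEPES pH 7.25 for 30 min at 37 °C. Reactions were stopped with boiling EDTA pH 8.0, and [3H]inositol phosphates were resolved on Dowex AG1-X8 and scintillation counted.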
T1 sequence (P20272 whole entry): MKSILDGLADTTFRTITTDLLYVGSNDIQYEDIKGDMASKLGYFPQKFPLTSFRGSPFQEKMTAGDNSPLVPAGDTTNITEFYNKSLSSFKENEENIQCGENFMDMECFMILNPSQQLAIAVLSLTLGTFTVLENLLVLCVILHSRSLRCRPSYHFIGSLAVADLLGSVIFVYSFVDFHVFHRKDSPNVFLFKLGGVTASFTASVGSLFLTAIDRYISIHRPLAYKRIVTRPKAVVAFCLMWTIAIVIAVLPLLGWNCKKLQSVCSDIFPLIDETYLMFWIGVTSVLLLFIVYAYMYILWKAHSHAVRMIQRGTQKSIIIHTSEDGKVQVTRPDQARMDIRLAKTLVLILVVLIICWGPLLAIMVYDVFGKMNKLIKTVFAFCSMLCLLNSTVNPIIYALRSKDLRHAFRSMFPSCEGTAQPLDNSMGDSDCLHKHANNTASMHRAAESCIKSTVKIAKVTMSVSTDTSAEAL

The target of experiment [2] is T2, rat CB2 (Rattus norvegicus, UniProt Q9QZN9).
T2 sequence (Q9QZN9 1-360): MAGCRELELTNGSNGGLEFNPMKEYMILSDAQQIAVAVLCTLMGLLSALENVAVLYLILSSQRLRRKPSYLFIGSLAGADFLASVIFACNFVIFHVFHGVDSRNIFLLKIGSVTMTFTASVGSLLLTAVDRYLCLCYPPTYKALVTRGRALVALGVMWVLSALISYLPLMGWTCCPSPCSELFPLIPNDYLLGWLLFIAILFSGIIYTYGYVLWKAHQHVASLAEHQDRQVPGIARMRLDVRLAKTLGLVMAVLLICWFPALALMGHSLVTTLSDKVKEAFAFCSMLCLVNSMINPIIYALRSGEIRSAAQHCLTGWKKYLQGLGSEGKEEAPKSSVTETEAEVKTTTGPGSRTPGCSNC
The experiment is described as follows: thallium flux, HEK/GIRK cells, compound alone. It is filed as cell-based.

The target in a further experiment is human CB2 (Homo sapiens, UniProt P34972). As to the kind of experiment: thallium flux, HEK/GIRK cells. Format: cell-based. In a few lines: (§1)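 HEK/GIRK cells were made to stably express the receptor by ViaFect transfection with a pIRESpuro3 construct and selected with 1 μg/mL puromycin. Cells (15,000/well) were seeded overnight at 37 °C. They were loaded with 1.2 μM Thallos-AM in HBSS/20 mM HEPES pH 7.3 for 1 h at RT. Compound or DMSO was added, then 12 mM Tl2SO4 stimulus buffer with agonist 140 s later. The 145–155 s slope was vehicle-subtracted, normalized to maximal JWH133 signal and fit with a four-parameter logistic. Triplicate, three to five experiments.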
human CB2, sequence (P34972 whole entry): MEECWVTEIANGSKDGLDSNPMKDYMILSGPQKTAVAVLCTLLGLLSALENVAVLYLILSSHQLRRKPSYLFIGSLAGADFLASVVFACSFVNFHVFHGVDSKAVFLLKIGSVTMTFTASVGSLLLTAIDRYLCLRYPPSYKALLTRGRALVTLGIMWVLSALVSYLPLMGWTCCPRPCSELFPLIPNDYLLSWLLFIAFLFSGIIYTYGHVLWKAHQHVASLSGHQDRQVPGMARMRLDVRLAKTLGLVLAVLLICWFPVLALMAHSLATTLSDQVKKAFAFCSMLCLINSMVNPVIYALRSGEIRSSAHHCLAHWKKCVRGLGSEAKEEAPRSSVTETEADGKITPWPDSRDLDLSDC

A further experiment deals with human CB1 (Homo sapiens, UniProt P21554). As to the kind of experiment: thallium flux, HEK/GIRK cells. Format: cell-based.
human CB1, sequence (P21554 whole entry): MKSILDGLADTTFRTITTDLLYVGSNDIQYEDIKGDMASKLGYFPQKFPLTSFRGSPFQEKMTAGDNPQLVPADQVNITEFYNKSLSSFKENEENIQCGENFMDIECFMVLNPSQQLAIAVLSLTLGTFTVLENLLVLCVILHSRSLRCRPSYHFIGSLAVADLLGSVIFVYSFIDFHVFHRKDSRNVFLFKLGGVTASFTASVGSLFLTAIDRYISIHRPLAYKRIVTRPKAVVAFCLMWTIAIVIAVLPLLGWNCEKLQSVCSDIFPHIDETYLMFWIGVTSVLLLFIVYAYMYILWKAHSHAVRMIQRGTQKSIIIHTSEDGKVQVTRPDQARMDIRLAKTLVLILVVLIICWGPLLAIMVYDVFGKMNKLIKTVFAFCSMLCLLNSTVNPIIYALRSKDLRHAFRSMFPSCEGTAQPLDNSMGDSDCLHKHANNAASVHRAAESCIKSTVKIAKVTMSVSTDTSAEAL
For experiment [3], the target named is T1, rat CB1. As to the kind of experiment: thallium flux, HEK/GIRK cells. Format: cell-based.
Experiment [4] deals with T2, rat CB2. As to the kind of experiment: thallium flux, HEK/GIRK cells. It is filed as cell-based. In a few lines:
as §1

The target in experiment [5] is T2, rat CB2. The experiment is described as follows: [3H]CP55940 competition, HEK/GIRK membranes. Format: binding.

SMILES strings stand for the structures.

As usually defined, the EC50 is the concentration needed to bring the measured effect to its halfway point. A high value points to a need for much substance. For `Cc1c(Br)cn(Cc2ccc(F)cc2)c(=O)c1NC(=O)C1CCCCCC1` [EC21a], the figures for the EC50 at rat CB1 [1] and on rat CB2 [2] were 1700 nM and 100 nM, respectively.
On to `CCCCC/C=C\C/C=C\C/C=C\C/C=C\CCCC(=O)NCCCl` [ACEA, N-(2-Chloroethyl)-5Z,8Z,11Z,14Z-eicosatetraenamide], for which the EC50 at human CB2 was 1700 nM; on human CB1, 60.3 nM; on rat CB1 [3] it was 20 nM; on rat CB2 [4], 251 nM.
Usually IC50 stands for the concentration needed to halve the response being measured. Low values mean greater potency, high ones weaker potency. With `COc1ccc(C(=O)c2c(C)n(CCN3CCOCC3)c3cc(I)ccc23)cc1` [AM630], the 50% inhibitory concentration (IC50) on rat CB2 [5] is 72.4 nM.
With `CCCCC/C=C\C/C=C\C/C=C\C/C=C\CCCC(=O)OC(CO)CO` [2-AG], the EC50 is 145 nM on human CB2 and 49 nM at rat CB2 [4].
`CCCC(C)(C)c1ccc2c(c1)OC(C)(C)[C@@H]1CC=C(C)C[C@@H]21` [JWH133]: the values for the EC50 at human CB2, on human CB1 and on rat CB2 [4] were 275 nM, 1230 nM and 537 nM, respectively.
